# MBD2 inh = inhibitors of MBD2 binding to methylated DNA, primary screen, biochemical, TR-FRET, DNA-binding domain, human. MBD2 binding to methylated oligonucleotide. inhibition, % at 4.4 µM. 0.31% of 370,000 active; in the data active = inhibition above about 13%
# Target sequence (Q9UBB5 whole entry, looked up, the tested form may be a part): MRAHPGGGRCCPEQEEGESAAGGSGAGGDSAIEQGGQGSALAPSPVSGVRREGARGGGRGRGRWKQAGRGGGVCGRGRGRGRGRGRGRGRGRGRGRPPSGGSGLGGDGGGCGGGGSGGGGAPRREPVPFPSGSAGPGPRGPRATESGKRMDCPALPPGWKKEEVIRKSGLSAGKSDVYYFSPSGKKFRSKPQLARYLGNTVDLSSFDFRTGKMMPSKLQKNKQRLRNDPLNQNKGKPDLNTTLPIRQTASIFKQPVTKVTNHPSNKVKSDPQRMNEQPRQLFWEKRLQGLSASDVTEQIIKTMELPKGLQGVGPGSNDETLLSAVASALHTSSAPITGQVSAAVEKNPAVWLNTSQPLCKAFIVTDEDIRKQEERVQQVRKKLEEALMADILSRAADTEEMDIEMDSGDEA
# UHRF1 binding = UHRF1 methylated DNA binding inhibitors, primary screen, counter-screen for MBD2 inhibitor project, biochemical, TR-FRET, human UHRF1, single concentration. E3 ubiquitin-protein ligase UHRF1 (Homo sapiens), Q96T88. UHRF1 binding to methylated oligo. inhibition, % at 4.4 µM. 0.75% of 370,000 active;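 also: UHRF1 SRA domain binding a hemimethylated CpG hairpin DNA probe; 0% = median of test compound wells and 100% = reference inhibitor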
# SUMO1 PPI mod = modulators of SUMO1 protein-protein interactions, primary screen, biochemical, uHTS; SUMO1 binding to a labelled peptide, TR-FRET, 1 h; 0.33% of 360,000 active; inhibition, % at 20 µM; AID 602429, 2012; Small ubiquitin-related modifier 1 (Homo sapiens), P63165; in the data active = inhibition above about 37%
# Target sequence (P63165 whole entry, looked up): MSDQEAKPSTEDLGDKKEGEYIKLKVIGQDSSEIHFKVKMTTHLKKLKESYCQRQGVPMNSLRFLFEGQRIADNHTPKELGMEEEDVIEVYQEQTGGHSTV
# HCV NS3 hel inh = inhibitors of HCV NS3 helicase, primary screen, biochemical, Cy5 molecular beacon fluorescence; Hepatitis C virus NS3 helicase; 0.56% of 290,000 active; inhibition, % at 10.9 µM; NS3 helicase DNA unwinding; AID 1800, 2009;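 active = inhibition above the mean of all tested compounds plus 3 SD, set per campaign, cut at about 35% in these data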;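 also: 0% = DMSO wells and 100% = thioflavine S control wells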
#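 Measured by: Cy5 fluorescence, 0 and 60 min reads / Assay system: NS3 helicase fragment of HCV / Control set: low DMSO, high thioflavine S at 110 µM / Times: 1 h reaction at 25 °C, ATP-initiated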
# DNMT1 block = human DNMT1 methyltransferase inhibitors, primary screen, biochemical, molecular beacon, fluorescence, HinP1I cleavage, uHTS. inhibition (reported as % activation of signal), % at 10 µM. 0.83% of 360,000 active; in the data active = inhibition above about 50%
# DSG3 Ab inh = inhibitors of pemphigus antibody binding to DSG3, primary screen, biochemical, bead-based, flow cytometry, scFv-GFP; DSG3-coupled beads, scFv-anti-DSG3-GFP binding; stronger effect = lower value; binding (percent of control), % at 10 µM; 0.48% of 310,000 active; AID 588358, 2011;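 active = binding more than 3 SD below its plate's average and above zero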;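 also: hits lower antibody fragment binding to DSG3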
# UHRF1 ctr MBD2 = UHRF1 methylated DNA binding inhibitors, counter-screen for MBD2 inhibitor project, biochemical, TR-FRET, human UHRF1; shares compounds with MBD2 inh; UHRF1 binding to methylated oligonucleotide; AID 720530, 2013; inhibition, % at 4.4 µM; 25% of 1,000 active;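 also: UHRF1 SRA domain binding a labeled hemimethylated CpG hairpin DNA; 0% = vehicle only and 100% = reference inhibitor with vehicle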
# MBD2 confirm = inhibitors of MBD2 binding to methylated DNA, confirmation, biochemical, TR-FRET, DNA-binding domain, human | shares compounds with MBD2 inh | TR-FRET MBD2-DBD binding to methylated oligonucleotide | inhibition, % at 4.4 µM | 26% of 1,000 active; in the data active = inhibition above about 14%
# Numbers without * were called inactive; ? = inconclusive; . = no result shown; ! = not active in a repeat. Hits are enriched below; roughly 2.5% of the tested compounds scored in any of these assays. Rule as the data show it, unless noted: active = inhibition above about 21%; inactive = the rest.
SMILES,MBD2 inh,UHRF1 binding,SUMO1 PPI mod,HCV NS3 hel inh,DNMT1 block,DSG3 Ab inh,UHRF1 ctr MBD2,MBD2 confirm
FC(F)(F)C1=Nc2cccc3cccc(c23)N1,34*,54*,117*,.,108*,92,9,2
O=C(Nc1ccc2c(c1)OCO2)c1cccc(Cl)c1,1,2,1,-2,1,99,.,.
CCC(=O)N1CCC(C)(C(=O)Nc2ccc3c(c2)OCCO3)C1 (stereo not drawn),-2,-1,-2,.,-3,.,.,.
CSc1nc2nccc(-c3ccc(-c4ccccc4)cc3)n2n1,0,-2,11,0,-4,96,.,.
COc1ccc(Cc2nnc(NC(=O)CS(=O)(=O)c3ccc(C)cc3)s2)cc1OC,22*,-2,1,9,-1,111,8,1
CCOc1ccc(NC(=S)N2c3ccccc3CC2C)cc1 (stereo not drawn),-1,5,-4,-12,-8,109,.,.
O=C(COc1ccc2ccccc2c1Br)Nn1cnnc1,19*,17,-12,17,1,101,4,2
CCNc1nc(NC(C)C)nc(N(C#N)CC(=O)OC)n1,32*,63*,2,2,0,112,7,4
CC(C)(C)c1ccc(OCCn2ccccc2=O)cc1,2,-1,-2,-4,5,.,.,.
O=C(COC(=O)Cc1cccc(C(F)(F)F)c1)NCc1ccco1,17*,35*,11,.,92*,91,21*,6
COc1ccccc1CCC(=O)N1CCC(n2nccc2NC(=O)CC(C)C)CC1,-3,1,2,-1,3,.,.,.
O=C(O)C1CCCCC1C(=O)Nc1cccc(Br)c1 (stereo not drawn),40*,67*,12,.,103*,88,63*,41*
O=C(CSc1cccc[n+]1[O-])Nc1cc([N+](=O)[O-])ccc1Cl,13*,1,-23,4,6,116,10,5
O=Cc1cccc(OC(=O)/C=C/c2ccco2)c1,17*,48*,12,32,92*,111,48*,25*
COc1ccc(NC(=O)CSc2nnc(Cc3ccccc3)o2)c(OC)c1,1,-2,-4,-4,13,88,.,.
COc1ccc(-c2nnn(CCC(=O)O)n2)cc1,36*,-1,5,5,1,107,7,4
O=C1C=C(c2ccoc2)N2CCC[C@H]2C1,36*,-5,4,.,0,101,9,1
O=C(OCC1OC(n2ncc(=O)[nH]c2=O)C(OC(=O)c2ccccc2)C1OC(=O)c1ccccc1)c1ccccc1 (stereo not drawn),28*,5,14,6,0,101,4,1
c1ccc(-n2nc3c(ccc4cnnc43)[nH]2)cc1,15*,19,-1,-3,0,105,4,4
CC(C)OC(=O)CSc1nnc(CNc2nc(-c3ccccc3)cs2)n1C,3,1,4,2,-7,105,.,.
CC(=O)OCCNc1cc(N2CCN(C)CC2)c2noc3c2c1C(=O)c1ccccc1-3,20*,36*,-35,5,-15,90,25*,11
O=C(O)CC1CC(O)CCC1=O (stereo not drawn),28*,4,1,.,-3,.,8,1
N#C/C(=C\c1ccc(O)c(O)c1)C(=O)c1ccc(O)c(O)c1,19*,64*,-32,.,15,111,67*,29*
COc1ccc(Br)cc1/C=C(\C(=O)O)c1ccc(S(=O)(=O)N2CCCC2)s1,-4,2,-2,.,42,131,.,.
Cc1cccc(C)c1NC(=O)C1c2cccc[n+]2CC(=O)N1Cc1cccs1 (stereo not drawn),46*,-1,-3,-17,-3,106,1,3
SMILES,MBD2 inh,UHRF1 binding,SUMO1 PPI mod,HCV NS3 hel inh,DNMT1 block,DSG3 Ab inh,UHRF1 ctr MBD2,MBD2 confirm
NCCCC[C@@H](C(=O)N1CCNCC1)n1cc(CN)nn1,1,0,-87,.,-8,100,.,.
O=C1CC(Nc2ccccc2)C(=O)N1c1ccc(N2CCOCC2)cc1 (stereo not drawn),3,1,-6,3,5,96,.,.
O=C(O)c1cc(O)c2c(c1)[C@H]([C@H]1c3cc(C(=O)O)cc(O)c3C(=O)c3c(O[C@@H]4O[C@H](CO)[C@@H](O)[C@H](O)[C@H]4O)cccc31)c1cccc(OC3O[C@H](CO)[C@@H](O)[C@H](O)[C@H]3O)c1C2=O (stereo partly drawn),33*,73*,116*,.,97*,-9.0*,90*,94*
O=C(O)CSc1ncn[nH]1,13*,15,0,-5,-1,.,7,1
NC(=O)c1ccc(NC(=O)CN2CCN(c3ccc(Cl)cc3)CC2)cc1,-7,0,-1,19,-1,100,.,.
CC(=O)C1=C(O)C(=O)N(Cc2ccccc2)C1c1cccc([N+](=O)[O-])c1 (stereo not drawn),1,3,-5,10,0,106,.,.
O=C(N/N=C/c1ccccc1O)NC12CC3CC(CC(C3)C1)C2,4,0,-5,-13,-7,?,.,.
c1cc(N2CCCCC2)nc(N2CCCCC2)n1,3,4,3,.,0,91,.,.
COc1cccc(C(c2c(C)[nH]n(-c3ccccc3)c2=O)c2c(C)[nH]n(-c3ccccc3)c2=O)c1O,21*,21*,4,.,-23,96,-4,0
COc1ccc(S(=O)(=O)N2CCN(C(=O)CCc3c[nH]c4ccccc34)CC2)cc1,48*,2,4,.,-3,.,6,5
Cc1ccc(NC(=O)CSc2cccc[n+]2[O-])c([N+](=O)[O-])c1,-3,-1,-17,6,-2,115,.,.
O=C(CCC(=O)c1cccs1)OCC(=O)c1ccccc1,48*,0,1,.,-2,97,4,1

# Screens as filed in PubChem BioAssay.
